Molecules are shown by their SMILES. Bounds are passed on as bounds.

Assay [1] has as its target T1, Mineralocorticoid receptor (Homo sapiens, UniProt P08235).
T1 sequence (P08235 whole entry): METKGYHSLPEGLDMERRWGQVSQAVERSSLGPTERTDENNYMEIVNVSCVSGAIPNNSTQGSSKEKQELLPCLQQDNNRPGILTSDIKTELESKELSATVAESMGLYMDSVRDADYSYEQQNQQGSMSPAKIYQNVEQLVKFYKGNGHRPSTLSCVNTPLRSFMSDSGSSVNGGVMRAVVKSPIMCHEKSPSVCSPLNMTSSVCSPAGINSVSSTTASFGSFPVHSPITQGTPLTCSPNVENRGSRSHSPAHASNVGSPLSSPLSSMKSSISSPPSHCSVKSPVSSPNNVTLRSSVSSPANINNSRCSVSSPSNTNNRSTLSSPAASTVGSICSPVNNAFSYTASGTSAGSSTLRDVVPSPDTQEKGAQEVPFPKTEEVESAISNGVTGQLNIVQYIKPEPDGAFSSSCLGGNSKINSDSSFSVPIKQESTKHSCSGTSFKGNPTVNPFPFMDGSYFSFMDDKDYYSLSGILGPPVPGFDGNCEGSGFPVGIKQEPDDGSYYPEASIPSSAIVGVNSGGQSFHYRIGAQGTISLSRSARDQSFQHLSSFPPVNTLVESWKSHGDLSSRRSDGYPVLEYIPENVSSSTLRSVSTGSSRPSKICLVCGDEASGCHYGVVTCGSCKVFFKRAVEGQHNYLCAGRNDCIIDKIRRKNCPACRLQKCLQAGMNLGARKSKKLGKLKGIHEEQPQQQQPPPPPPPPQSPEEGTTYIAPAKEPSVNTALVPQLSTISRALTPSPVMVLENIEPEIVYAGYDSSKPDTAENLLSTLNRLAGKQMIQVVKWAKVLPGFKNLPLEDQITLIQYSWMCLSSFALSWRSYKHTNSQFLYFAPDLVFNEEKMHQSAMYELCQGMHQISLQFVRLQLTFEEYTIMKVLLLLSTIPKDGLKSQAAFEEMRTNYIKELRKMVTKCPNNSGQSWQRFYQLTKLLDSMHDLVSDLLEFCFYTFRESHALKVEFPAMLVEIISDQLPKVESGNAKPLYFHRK
Kind of assay: Antagonist activity at human mineralocorticoid receptor expressed in HEK293 cells assessed as inhibition of […]-induced transcriptional activity by GRE-driven luciferase reporter gene assay. It counts as functional, cell-based. The gist of the method: (§1)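 Transcription assay in HEK293 cells cotransfected with full-length human receptor. Values are geometric means of at least duplicate determinations.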

The next assay concerns the target T2, Progesterone receptor (Homo sapiens, UniProt P06401).
T2 sequence (P06401 whole entry): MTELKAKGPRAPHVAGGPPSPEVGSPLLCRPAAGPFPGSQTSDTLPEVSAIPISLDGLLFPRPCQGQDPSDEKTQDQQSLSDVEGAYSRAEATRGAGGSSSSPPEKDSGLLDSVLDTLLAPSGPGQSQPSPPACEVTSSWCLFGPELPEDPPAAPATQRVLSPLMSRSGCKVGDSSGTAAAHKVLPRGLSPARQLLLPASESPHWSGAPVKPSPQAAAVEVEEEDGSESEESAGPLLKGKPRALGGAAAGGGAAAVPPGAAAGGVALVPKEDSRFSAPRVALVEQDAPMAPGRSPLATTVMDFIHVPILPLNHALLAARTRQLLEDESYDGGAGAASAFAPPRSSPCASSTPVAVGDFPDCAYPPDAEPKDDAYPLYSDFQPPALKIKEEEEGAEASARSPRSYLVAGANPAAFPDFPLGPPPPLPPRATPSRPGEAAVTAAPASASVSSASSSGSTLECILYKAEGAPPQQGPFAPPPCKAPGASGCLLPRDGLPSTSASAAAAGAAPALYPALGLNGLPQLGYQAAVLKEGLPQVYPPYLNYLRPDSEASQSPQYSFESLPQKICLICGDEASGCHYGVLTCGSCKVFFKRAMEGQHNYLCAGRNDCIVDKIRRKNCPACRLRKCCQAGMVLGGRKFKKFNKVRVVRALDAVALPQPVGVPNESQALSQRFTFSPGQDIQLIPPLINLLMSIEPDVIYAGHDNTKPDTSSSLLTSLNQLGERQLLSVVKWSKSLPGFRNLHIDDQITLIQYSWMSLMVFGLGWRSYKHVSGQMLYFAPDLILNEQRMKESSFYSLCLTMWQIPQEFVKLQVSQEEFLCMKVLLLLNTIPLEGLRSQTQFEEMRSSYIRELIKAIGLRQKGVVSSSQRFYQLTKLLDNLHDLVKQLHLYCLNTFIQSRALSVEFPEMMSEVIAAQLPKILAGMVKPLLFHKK
In words: Antagonist activity at human progesterone receptor expressed in HEK293 cells assessed as inhibition of […]-induced transcriptional activity by GRE-driven luciferase reporter gene assay. The class given is functional, cell-based. The method, boiled down: as §1

For a further assay, the target named is T3, Glucocorticoid receptor (Homo sapiens, UniProt P04150).
T3 sequence (P04150 whole entry): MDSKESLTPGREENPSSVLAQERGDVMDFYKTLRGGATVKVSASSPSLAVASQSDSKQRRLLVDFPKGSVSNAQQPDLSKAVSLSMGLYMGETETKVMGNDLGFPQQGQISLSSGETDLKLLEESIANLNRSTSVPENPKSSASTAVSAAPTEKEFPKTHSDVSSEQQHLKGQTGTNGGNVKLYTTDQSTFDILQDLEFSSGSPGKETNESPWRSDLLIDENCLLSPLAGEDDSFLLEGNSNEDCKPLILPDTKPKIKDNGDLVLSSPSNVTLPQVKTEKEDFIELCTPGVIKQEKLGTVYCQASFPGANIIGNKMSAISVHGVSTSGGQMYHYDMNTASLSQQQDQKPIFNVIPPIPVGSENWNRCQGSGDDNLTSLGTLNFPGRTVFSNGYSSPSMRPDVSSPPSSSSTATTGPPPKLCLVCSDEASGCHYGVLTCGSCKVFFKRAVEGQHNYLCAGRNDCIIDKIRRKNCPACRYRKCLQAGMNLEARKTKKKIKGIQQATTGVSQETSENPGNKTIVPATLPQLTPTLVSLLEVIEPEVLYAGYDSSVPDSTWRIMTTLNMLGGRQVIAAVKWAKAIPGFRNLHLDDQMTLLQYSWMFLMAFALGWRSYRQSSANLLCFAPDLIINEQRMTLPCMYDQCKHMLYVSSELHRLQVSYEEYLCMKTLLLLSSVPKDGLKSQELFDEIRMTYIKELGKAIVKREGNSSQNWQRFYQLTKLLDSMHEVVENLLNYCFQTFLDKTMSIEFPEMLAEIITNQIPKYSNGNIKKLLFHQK
In words: Displacement of [3H]methyltrienolone from human glucocorticoid receptor expressed in HEK293 cells. It counts as cell-based.

Assay [2] addresses T4, Mineralocorticoid receptor (Homo sapiens) (UniProt P08235).
T4 sequence (whole entry): T1 sequence (P08235 whole entry)
Kind of assay: Antagonist activity at human mineralocorticoid receptor expressed in HEK293 cells assessed as inhibition of […]-induced transcriptional activity by GRE-driven luciferase reporter gene assay relative to untreated control. It counts as functional, cell-based. Also on record: concentration or dose not given beside the values. To be noted: concentration not given here. The gist of the method:
as §1

For `CC(c1ccc(F)cc1)(c1c[nH]c2c(NS(C)(=O)=O)cccc12)C1CC1` (stereo not given), the IC50 in assay [1] amounted to 0.0641 µM; on Progesterone receptor it was 765 nM. The affinity on Glucocorticoid receptor corresponds to a Ki of 6.39 nM. The inhibition in assay [2] stood at 76.3%.

As for `COc1ccc(C(c2ccccc2)c2c[nH]c3ccccc23)cc1` (stereo not given), the concentration for half-maximal inhibition (IC50) is above 10 µM in assay [1] and 3720 nM at Progesterone receptor. This compound registered a Ki at Glucocorticoid receptor of 50.2 nM. Moreover, the inhibition in assay [2] was 40.8%.

On to `CC[C@H](C)n1cc(-c2ccc(C#N)cc2)c2ccc(NS(C)(=O)=O)cc21`, for which the IC50 in assay [1] is 9.8 µM; at Progesterone receptor, 3.89 nM. The same compound displayed a Ki on Glucocorticoid receptor of 1860 nM. In assay [2], the inhibition worked out at 43.4%.

In the case of `CC(C)n1cc(-c2ccc(C#N)c(F)c2)c2ccc(NS(C)(=O)=O)cc21`, the IC50 in assay [1] was found to be 8.15 µM; at Progesterone receptor, 2.29 nM. The compound further registered an inhibition constant (Ki) at Glucocorticoid receptor of 523 nM. The inhibition in assay [2] was found to be 50.2%.

Turning to `COc1cc(-c2cn(C(C)C)c3cc(NS(C)(=O)=O)ccc23)ccc1C#N`, the IC50 was found to be 2.42 µM in assay [1] and 7.28 nM on Progesterone receptor. On Glucocorticoid receptor, this compound yielded a Ki of 977 nM. For the same compound, the inhibition in assay [2] was determined as 35.8%.

As to `Cc1cc(-c2cn(C(C)C)c3cc(NS(C)(=O)=O)ccc23)ccc1C#N`, the figures for the IC50 (in assay [1]; on Progesterone receptor) were above 10 µM and 3.38 nM, respectively. Also, the affinity on Glucocorticoid receptor corresponds to a Ki of 157 nM. Moreover, the inhibition in assay [2] worked out at 56%.

As to `Cn1cc(-c2ccc(C#N)cc2)c2ccc(NS(C)(=O)=O)cc21`, the results for the half-maximal inhibitory concentration (IC50) (in assay [1]; at Progesterone receptor) were above 10 µM and 485 nM, respectively. The compound also came in with a Ki at Glucocorticoid receptor above 4290 nM. Besides, the inhibition in assay [2] was -2.2%.

Regarding `CC(C)n1cc(-c2ccc(C#N)cc2)c2ccc(NS(C)(=O)=O)cc21`, the IC50 in assay [1] is above 10 µM; at Progesterone receptor, 6.81 nM. Moreover, the Ki at Glucocorticoid receptor came out at 1530 nM. In addition, in assay [2], the inhibition was 36.6%.

In the case of `CC[C@@H](C)n1cc(-c2ccc(C#N)cc2)c2ccc(NS(C)(=O)=O)cc21`, the IC50 is above 10 µM in assay [1] and 9.92 nM at Progesterone receptor. The same compound had a Ki at Glucocorticoid receptor of 780 nM. Further, the inhibition in assay [2] turned out to be 39.2%.

For the compound `CCn1cc(-c2ccc(C#N)cc2)c2ccc(NS(C)(=O)=O)cc21`, the 50% inhibitory concentration (IC50) in assay [1] was above 10 µM; at Progesterone receptor it was 12.6 nM. The affinity on Glucocorticoid receptor corresponds to a Ki of 927 nM. Also, in assay [2], the inhibition was found to be 23.8%.

These data come from ChEMBL document CHEMBL1671834, “Novel 3-aryl indoles as progesterone receptor antagonists for uterine fibroids” (ACS Med Chem Lett, 2011).
